Assay results published in ChEMBL document CHEMBL1137754, “Inhibitors of potassium channels KV1.3 and IK-1 as immunosuppressants” (Bioorg Med Chem Lett, 2009).
pEC50, pIC50: −log10 of the molar value. Activity calls are given as the source filed them. No cut-off for these calls is given here.

Assays:
[1] = target: T1, Potassium voltage-gated channel subfamily A member 3 (Homo sapiens, UniProt P22001); test: Inhibition of cloned Kv1.3 channel expressed in mammalian cells at 2 uM by whole cell patch clamp assay; type: cell-based
T1 sequence (P22001 whole entry): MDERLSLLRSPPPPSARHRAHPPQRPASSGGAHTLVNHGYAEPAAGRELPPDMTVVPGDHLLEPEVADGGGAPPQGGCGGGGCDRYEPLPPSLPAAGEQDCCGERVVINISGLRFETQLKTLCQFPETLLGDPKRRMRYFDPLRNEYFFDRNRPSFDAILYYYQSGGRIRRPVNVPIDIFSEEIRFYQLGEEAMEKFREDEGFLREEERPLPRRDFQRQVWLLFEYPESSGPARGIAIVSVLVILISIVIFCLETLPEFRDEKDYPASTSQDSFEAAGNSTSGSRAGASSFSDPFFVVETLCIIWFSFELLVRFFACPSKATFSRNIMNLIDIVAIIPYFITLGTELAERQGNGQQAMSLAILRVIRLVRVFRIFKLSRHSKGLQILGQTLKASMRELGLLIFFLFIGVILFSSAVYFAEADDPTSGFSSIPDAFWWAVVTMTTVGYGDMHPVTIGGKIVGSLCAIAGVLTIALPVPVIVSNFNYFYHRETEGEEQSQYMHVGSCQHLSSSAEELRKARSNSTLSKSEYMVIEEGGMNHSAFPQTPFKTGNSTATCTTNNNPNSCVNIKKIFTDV
How it was run: (§1)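 Whole-cell patch clamp recording, n ≥ 2 individual experiments per compound concentration using different cells. Dose–response curves used four or more concentrations.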

[2] = target: T1, Potassium voltage-gated channel subfamily A member 3; test: Inhibition of cloned Kv1.3 channel expressed in mammalian cells by whole cell patch clamp assay; type: cell-based; how it was run: as §1
[3] = target: Intermediate conductance calcium-activated potassium channel protein 4 (Homo sapiens, UniProt O15554); test: Inhibition of human cloned IK1 expressed in african green monkey COS7 cells by whole cell patch clamp assay; type: cell-based, COS-7
Intermediate conductance calcium-activated potassium channel protein 4, sequence (O15554 whole entry): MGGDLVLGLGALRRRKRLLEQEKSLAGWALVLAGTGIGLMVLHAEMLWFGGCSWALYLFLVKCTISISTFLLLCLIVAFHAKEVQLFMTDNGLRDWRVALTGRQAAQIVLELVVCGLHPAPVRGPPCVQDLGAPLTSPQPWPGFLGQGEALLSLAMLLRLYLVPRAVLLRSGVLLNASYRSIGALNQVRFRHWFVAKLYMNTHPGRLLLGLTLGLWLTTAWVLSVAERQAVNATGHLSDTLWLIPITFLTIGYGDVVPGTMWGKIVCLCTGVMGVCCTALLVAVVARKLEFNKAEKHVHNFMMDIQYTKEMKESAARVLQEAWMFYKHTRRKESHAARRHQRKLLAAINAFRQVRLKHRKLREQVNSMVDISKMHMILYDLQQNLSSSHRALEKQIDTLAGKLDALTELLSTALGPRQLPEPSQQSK

PBMC [4] = test: Immunosuppressant activity in human effector memory T cells of PBMC assessed as inhibition of anti-CD3 antibody-induced cell proliferation by ELISA; type: functional, cell-based
PBMC [5] = test: Immunosuppressant activity in human effector memory T cells of PBMC assessed as inhibition of anti-CD3 antibody-induced cell proliferation by ELISA in presence of 5 uM IK1-blocker TRAM34; type: functional, cell-based
How it was run: (§2)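 T_EM fraction of PBMCs stimulated with anti-CD3 antibody; proliferation dose–response curves for one channel blocker were run against a fixed background of a blocker of the other channel (IK-1 blocker, or 5 µM PAP-1 for Kv1.3). The read-out was EC50.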

PBMC [6] = test: Immunosuppressant activity in human effector memory T cells of PBMC assessed as inhibition of anti-CD3 antibody-induced cell proliferation by ELISA in presence of 5 uM IK1-blocker 5-(Toluene-4-sulfonyl)-5,6-dihydro-dibenzo[b,d]azepin-7-one; type: functional, cell-based; how it was run: as §2
PBMC [7] = test: Immunosuppressant activity in human effector memory T cells of PBMC assessed as inhibition of anti-CD3 antibody-induced cell proliferation by ELISA in presence of 5 uM IK1-blocker 5-(4-Chloro-benzenesulfonyl)-5,6-dihydro-dibenzo[b,d]azepin-7-one; type: functional, cell-based; how it was run: as §2
PBMC [8] = test: Immunosuppressant activity in human effector memory T cells of PBMC assessed as inhibition of anti-CD3 antibody-induced cell proliferation by ELISA in presence of 16.7 uM IK1-blocker 5-(4-Chloro-benzenesulfonyl)-5,6-dihydro-dibenzo[b,d]azepin-7-one; type: functional, cell-based; how it was run: as §2
Mus musculus = test: Antiinflammatory activity against oxazolone-induced delayed type hypersensitivity in mouse assessed as reduction in ear swelling at 1%, topically applied 30 mins post oxazolone challenge; type: functional; parameters: scale not given: the % may be the effect or the level left
How it was run: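 Mouse DTH ear-swelling model with oxazolone sensitization and challenge. A single topical dose at 1% in ethanol–DMSO 4:1 was applied 30 min after challenge. The read-out was ear swelling relative to a vehicle-treated group. Protopic (0.1%) served as positive control. Values are means of n = 5 animals per group.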

HaCaT [9] = test: Inhibition of human HaCaT cell proliferation after 48 hrs; type: functional, cell-based
How it was run: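 HaCaT keratinocytes were seeded in KBM/10% FCS and held 24 h at 37 °C. Compounds diluted in KBM/FCS (final 1% DMSO) were added in triplicate and incubated 48 h.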

[10] = Cytotoxicity against human effector memory T cells of PBMC; type: cell-based, T-cell; details: effector memory T cells from PBMC, read-out: LD50 (the source's name)
[11] = (§3) Cytotoxicity against human HaCaT cells; type: cell-based; details: HaCaT cells, read-out: LD50 (the source's name)
[12] = target: T1, Potassium voltage-gated channel subfamily A member 3; test: Inhibition of cloned Kv1.3 channel expressed in mammalian cells at 20 uM by whole cell patch clamp assay
PBMC [13] = test: Immunosuppressant activity in human effector memory T cells of PBMC assessed as inhibition of anti-CD3 antibody-induced cell proliferation by ELISA in presence of 5 uM Kv1.3-blocker PAP1; type: functional, cell-based; how it was run: as §2
[14] = Cytotoxicity against human effector memory T cells of PBMC up to 50 uM; type: cell-based
HaCaT [15] = test: as §3; type: cell-based; details: hacat
HaCaT [16] = test: Cytotoxicity against human HaCaT cells up to 50 uM; type: cell-based
[17] = target: T1, Potassium voltage-gated channel subfamily A member 3; test: Inhibition of cloned Kv1.3 channel expressed in mammalian cells at 20 uM by whole cell patch clamp assay; type: cell-based; how it was run: as §1

**Q.** With `O=C(c1ccc[nH]1)C1c2ccccc2-c2ccccc2N1C(=O)c1ccco1` (configuration not stated) as the compound, how does the inhibition [1] read?
**A.** 15%

**Q.** With `Cc1ccc(C(=O)N2CC(=O)c3ccccc3-c3ccccc32)cc1` as the compound, how does the pIC50 [2] read?
**A.** 5.40

**Q.** What about the pIC50 [3] of the same compound?
**A.** 4.80

**Q.** With `O=c1ccc2c(OCCCCOc3ccccc3)c3ccoc3cc2o1` as the compound, how does the pIC50 [3] read?
**A.** 5.00

**Q.** What about the pEC50 (PBMC [4]) of the same compound?
**A.** 4.60

**Q.** What about the pEC50 (PBMC [5]) of the same compound?
**A.** 6.37

**Q.** What about the pEC50 (PBMC [6]) of the same compound?
**A.** 6.40

**Q.** What about the pEC50 (PBMC [7]) of the same compound?
**A.** 5.92

**Q.** And the pEC50 (PBMC [8])?
**A.** 6.30

**Q.** For `COc1cccc(C(=O)C2c3ccccc3-c3ccccc3N2C(=O)c2ccco2)c1` (configuration not stated), which inhibition [1] is on record?
**A.** 30%

**Q.** Which Activity (Mus musculus) does the source give for `Clc1ccccc1C(c1ccccc1)(c1ccccc1)n1ccnc1` [CLOTRIMAZOLE] here?
**A.** 20%

**Q.** What about the pIC50 [2] of the same compound?
**A.** 5.22

**Q.** And the pEC50 (HaCaT [9])?
**A.** 4.82

**Q.** What about the CC50 [10] of the same compound?
**A.** 40 µM

**Q.** And the CC50 [11]?
**A.** 40 µM

**Q.** For `O=c1[nH]c2ccccc2c2ccccc12`, which inhibition [12] is on record?
**A.** 12%

**Q.** For `Cc1ccc(S(=O)(=O)N2CC(=O)c3ccccc3-c3ccccc32)cc1`, which Activity (Mus musculus) is on record?
**A.** 20%

**Q.** And the pIC50 [2]?
**A.** 5.24

**Q.** What about the pIC50 [3] of the same compound?
**A.** 5.68

**Q.** And the pEC50 (HaCaT [9])?
**A.** 5.08

**Q.** What about the Activity (PBMC [4]) of the same compound?
**A.** inactive

**Q.** And the pEC50 (PBMC [13])?
**A.** 5.60

**Q.** And the Activity [14]?
**A.** Non-toxic

**Q.** What about the Activity (HaCaT [15]) of the same compound?
**A.** Non-toxic

**Q.** What about the Activity (HaCaT [16]) of the same compound?
**A.** Non-toxic

**Q.** With `CC(=O)N1c2ccccc2-c2ccccc2C1c1c[nH]c2ccccc12` (configuration not stated) as the compound, how does the pIC50 [2] read?
**A.** 5.30

**Q.** With `O=C(c1cc(F)ccc1F)N1c2ccccc2-c2ccccc2C1c1cccs1` (configuration not stated) as the compound, how does the inhibition [1] read?
**A.** 27%

**Q.** For `O=C(CCC1CCCC1)C1c2ccccc2-c2ccccc2N1C(=O)c1ccco1` (configuration not stated), which inhibition [1] is on record?
**A.** 11%

**Q.** Which inhibition [1] does the source give for `O=C(CCc1ccccc1)C1c2ccccc2-c2ccccc2N1C(=O)c1ccco1` (configuration not stated) here?
**A.** 15%

**Q.** With `O=C1CN(C(=O)c2cccc(Cl)c2)c2ccccc2-c2ccccc21` as the compound, how does the pIC50 [2] read?
**A.** 5.47

**Q.** And the pIC50 [3]?
**A.** 5.89

**Q.** With `O=C1CN(S(=O)(=O)c2cccs2)c2ccccc2-c2ccccc21` as the compound, how does the pIC50 [2] read?
**A.** 4.89

**Q.** What about the pIC50 [3] of the same compound?
**A.** 5.62

**Q.** For `O=c1c2ccccc2c2ccccc2n1CCn1cccc1`, which inhibition [17] is on record?
**A.** 57%

**Q.** What about the pEC50 (HaCaT [9]) of the same compound?
**A.** 5.64

**Q.** What about the inhibition [12] of the same compound?
**A.** 57%

**Q.** With `O=C1CN(S(=O)(=O)c2ccc([N+](=O)[O-])cc2)c2ccccc2-c2ccccc21` as the compound, how does the pIC50 [2] read?
**A.** < 5.00

**Q.** What does the source list for `CCCC(C)C(=O)N1c2ccccc2-c2ccccc2C1c1cccs1` (configuration not stated)?
**A.** pIC50 [2]: > 5.70; inhibition [1]: 59%

**Q.** Which inhibition [1] does the source give for `O=C(c1ccc2c(c1)OCO2)C1c2ccccc2-c2ccccc2N1C(=O)c1ccco1` (configuration not stated) here?
**A.** 8%

**Q.** With `O=C1CN(S(=O)(=O)c2cccc(Cl)c2)c2ccccc2-c2ccccc21` as the compound, how does the pIC50 [2] read?
**A.** 5.44

**Q.** What does the source list for `Clc1ccccc1C(c1ccccc1)(c1ccccc1)n1cccn1`?
**A.** pIC50 [2]: 5.30; pEC50 (HaCaT [9]): 4.40; Activity (PBMC [4]): inactive; pEC50 (PBMC [13]): 7.60

**Q.** With `O=C(O)C(=O)C1c2ccccc2-c2ccccc2N1C(=O)c1ccco1` (configuration not stated) as the compound, how does the inhibition [1] read?
**A.** 41%

**Q.** For `COc1ccc(C(=O)C2c3ccccc3-c3ccccc3N2C(=O)c2ccco2)cc1` (configuration not stated), which inhibition [1] is on record?
**A.** 13%
